Experimental data collected from several papers.
Each line is one published result; the experiments were not run side by side.
PCNA: Proliferating cell nuclear antigen (PCNA, Homo sapiens, UniProt P12004)
F10 trypsin-like site: Coagulation factor X, trypsin-like site (F10, Homo sapiens, UniProt P00742)
ADRB2: Beta-2 adrenergic receptor (ADRB2, Homo sapiens, UniProt P07550)
MMP2: 72 kDa type IV collagenase (MMP2, Homo sapiens, UniProt P08253)
Ntsr1: Neurotensin receptor type 1 (Ntsr1, Rattus norvegicus, UniProt P20789)

CC[C@H](C)[C@H](NC(=O)[C@H](C)NC(=O)[C@H](CO)NC(=O)[C@H](CC(=O)O)NC(=O)[C@H](CCCCN)NC(=O)[C@H](CCCCN)NC(=O)CNC(=O)[C@H](Cc1c[nH]cn1)NC(=O)[C@@H](N)CCC(N)=O)C(=O)N[C@H](C(=O)N[C@@H](CC(=O)O)C(=O)N[C@@H](Cc1c[nH]cn1)C(=O)N[C@@H](Cc1ccccc1)C(=O)N[C@@H](CCSC)C(=O)N[C@@H](CCCNC(=N)N)C(=O)N[C@@H](CC(C)C)C(=O)N1CCC[C@H]1C(=O)N[C@@H](CCCCN)C(=O)N[C@@H](C)C(=O)O)[C@@H](C)O — Kd (PCNA; binding, ITC; pH 7.4): 24.9 µM
CC(C)(C)[C@H](NC(=O)[C@H](CCONC(=N)N)NC(=O)Cc1ccc(CN)cc1)C(=O)N[C@@H](CCCCN)C(=O)NCc1ccc(C(=N)N)cc1 — Ki (F10 trypsin-like site; enzyme activity, inhibitor; pH 8): 18 µM
C[C@H](N)Cn1ncc2ccc3c(c21)CCCO3 — Ki (ADRB2; cell-free assay, radioligand): 0.48 µM
CC[C@H](C)[C@H](NC(=O)[C@H](CCCCN)NC(=O)[C@H](CO)NC(=O)[C@H](CC(=O)O)NC(=O)[C@H](CCCCN)NC(=O)[C@H](CCCCN)NC(=O)CNC(=O)[C@H](Cc1c[nH]cn1)NC(=O)[C@@H](N)CCC(N)=O)C(=O)N[C@@H](C)C(=O)N[C@@H](CC(=O)O)C(=O)N[C@@H](Cc1c[nH]cn1)C(=O)N[C@@H](Cc1ccccc1)C(=O)N[C@@H](CCSC)C(=O)N[C@@H](CCCNC(=N)N)C(=O)N[C@@H](CC(C)C)C(=O)N1CCC[C@H]1C(=O)N[C@@H](CCCCN)C(=O)N[C@@H](C)C(=O)O — Kd (PCNA; binding, ITC; pH 7.4): 55.5 µM
C#CCOc1ccc(S(=O)(=O)CC2CS2)cc1 (racemic) — IC50 (MMP2; enzyme activity, inhibitor, fluorescence): 7 µM
O=C(N[C@H]1COC(=O)[C@@H](NC(=O)c2cccc(O)c2[O-])COC(=O)[C@@H](NC(=O)c2cccc(O)c2[O-])COC1=O)c1cccc(O)c1[O-].[Fe+3] — Kd (Neutrophil gelatinase-associated lipocalin (LCN2, Homo sapiens, UniProt P80188, C107S); binding, fluorescence; pH 7.4): 0.00041 µM
c1ccc2c(c1)ccc1ccc3ccccc3c12 — Kd (Cytochrome P450 1B1 (CYP1B1, Homo sapiens, UniProt Q16678); binding, absorbance; pH 7.4): 2.5 µM
CCC#CCOc1ccc(S(=O)(=O)CC2CS2)cc1 (racemic) — IC50 (MMP2; enzyme activity, inhibitor, fluorescence): 14 µM
CC[C@H](C)[C@H](NC(=O)[C@H](CCCCN)NC(=O)[C@H](CO)NC(=O)[C@H](CC(=O)O)NC(=O)[C@H](CCCCN)NC(=O)[C@H](CCCCN)NC(=O)CNC(=O)[C@H](Cc1c[nH]cn1)NC(=O)[C@@H](N)CCC(N)=O)C(=O)N[C@H](C(=O)N[C@@H](CC(=O)O)C(=O)N[C@@H](C)C(=O)N[C@@H](Cc1ccccc1)C(=O)N[C@@H](CCSC)C(=O)N[C@@H](CCCNC(=N)N)C(=O)N[C@@H](CC(C)C)C(=O)N1CCC[C@H]1C(=O)N[C@@H](CCCCN)C(=O)N[C@@H](C)C(=O)O)[C@@H](C)O — Kd (PCNA; binding, ITC; pH 7.4): 126 µM
NCC(O)c1ccc(O)cc1 (stereo not shown) — IC50 (ADRB2; ligand displacement, radioligand; cell membranes): 73.7 µM
CC(C)(C)[C@H](NC(=O)[C@H](CCCNC(=N)N)NC(=O)Cc1ccc(CNC(=N)N)cc1)C(=O)N[C@@H](CCCNC(=N)N)C(=O)NCc1ccc(C(=N)N)cc1 — Ki (F10 trypsin-like site; enzyme activity, inhibitor; pH 8): 7.1 µM
CC[C@H](C)[C@H](NC(=O)[C@H](CCCCN)NC(=O)[C@H](CO)NC(=O)[C@H](C)NC(=O)[C@H](CCCCN)NC(=O)[C@H](CCCCN)NC(=O)CNC(=O)[C@H](Cc1c[nH]cn1)NC(=O)[C@@H](N)CCC(N)=O)C(=O)N[C@H](C(=O)N[C@@H](CC(=O)O)C(=O)N[C@@H](Cc1c[nH]cn1)C(=O)N[C@@H](Cc1ccccc1)C(=O)N[C@@H](CCSC)C(=O)N[C@@H](CCCNC(=N)N)C(=O)N[C@@H](CC(C)C)C(=O)N1CCC[C@H]1C(=O)N[C@@H](CCCCN)C(=O)N[C@@H](C)C(=O)O)[C@@H](C)O — Kd (PCNA; binding, ITC; pH 7.4): 2.45 µM
CC(=O)N[C@@H](C)C(=O)N1CCC[C@H]1C(=O)N[C@@H](CC(C)C)C(=O)N[C@H](C(=O)N[C@@H](CCCNC(=N)N)C(=O)NCC(=O)N[C@@H](CO)C(=O)N[C@@H](CS)C(=O)N[C@@H](CCCNC(=N)N)C(=O)N[C@@H](CCCCN)C(=O)N[C@@H](CCCNC(=N)N)C(=O)N[C@@H](CC(N)=O)C(=O)N[C@@H](CCCNC(=N)N)C(=O)N[C@@H](CO)C(=O)N1CCC[C@H]1C(=O)N[C@@H](CCC(=O)O)C(=O)N[C@@H](CCCNC(=N)N)C(N)=O)[C@@H](C)O — Kd (WD repeat-containing protein 5 (WDR5, Homo sapiens, UniProt P61964); binding, ITC; pH 7): 14.6 µM
FC(F)(F)c1ccc2c(c1)[C@@H]1CNC[C@H]2C1 — Ki (Neuronal acetylcholine receptor subunit alpha-7 (CHRNA7, Homo sapiens, UniProt P36544); cell-free assay): > 0.3 µM
CC(C)(C)[C@H](NC(=O)[C@H](CCCNC(=N)N)NC(=O)Cc1ccc(CN)cc1)C(=O)N[C@@H](CCONC(=N)N)C(=O)NCc1ccc(C(=N)N)cc1 — Ki (F10 trypsin-like site; enzyme activity, inhibitor; pH 8): 28 µM
O=C1C2(Cl)C3(Cl)C4(Cl)C(Cl)(Cl)C5(Cl)C3(Cl)C1(Cl)C5(Cl)C24Cl (stereo not shown) — IC50 (Histone-lysine N-methyltransferase SETD7 (SETD7, Homo sapiens, UniProt Q8WTS6); enzyme activity, inhibitor): > 333 µM
CN1[C@@H]2C[C@@H](OC(=O)[C@H](CO)c3ccccc3)C[C@H]1[C@@H]1O[C@@H]12 — Ki (Ileal sodium/bile acid cotransporter (SLC10A2, Homo sapiens, UniProt Q12908); transporter uptake, inhibitor): 6450 µM
COc1ccccc1-c1cc(C(=O)NC2(C(=O)O)CCCCC2)nn1-c1ccc(F)cc1 — Kb (Ntsr1; calcium signal, antagonist, fluorescence): > 10 µM
CC[C@H](C)[C@H](NC(=O)[C@H](CCCCNC(C)=O)NC(=O)[C@H](CO)NC(=O)[C@H](CC(=O)O)NC(=O)[C@H](CCCCN)NC(=O)[C@H](CCCCN)NC(=O)CNC(=O)[C@H](Cc1c[nH]cn1)NC(=O)[C@@H](N)CCC(N)=O)C(=O)N[C@H](C(=O)N[C@@H](CC(=O)O)C(=O)N[C@@H](Cc1c[nH]cn1)C(=O)N[C@@H](Cc1ccccc1)C(=O)N[C@@H](CCSC)C(=O)N[C@@H](CCCNC(=N)N)C(=O)N[C@@H](CC(C)C)C(=O)N1CCC[C@H]1C(=O)N[C@@H](CCCCN)C(=O)N[C@@H](C)C(=O)O)[C@@H](C)O — Kd (PCNA; binding, ITC; pH 7.4): 6.14 µM
NCC(O)c1cc(O)c(O)cc1F (stereo not shown) — Ki (ADRB2; ligand displacement, radioligand; cell membranes): 1160 µM
O=C(N[C@H](C(=O)O)C1CCCCC1)c1cc(-c2c(F)cccc2F)n(-c2ccnc3cc(Cl)ccc23)n1 — Kb (Ntsr1; calcium signal, antagonist, fluorescence): > 10 µM
NCC(O)c1ccc(O)c(O)c1F (stereo not shown) — Ki (ADRB2; ligand displacement, radioligand; cell membranes): 16 µM
CCOC(=O)C(CC)(CCCSCCOCCOCCNc1ccc([N+](=O)[O-])c2nonc12)NC(=O)c1ccc(C2CC2)c(Cc2ccc(F)cc2)n1 (racemic) — EC50 (Cannabinoid receptor 2 (CNR2, Homo sapiens, UniProt P34972); cAMP, agonist): 0.0047 µM
CC[C@H](C)[C@H](NC(=O)[C@H](CCCNC(=N)N)NC(=O)[C@H](CO)NC(=O)[C@H](CC(=O)O)NC(=O)[C@H](CCCCN)NC(=O)[C@H](CCCCN)NC(=O)CNC(=O)[C@H](Cc1c[nH]cn1)NC(=O)[C@@H](N)CCC(N)=O)C(=O)N[C@H](C(=O)N[C@@H](CC(=O)O)C(=O)N[C@@H](Cc1c[nH]cn1)C(=O)N[C@@H](Cc1ccccc1)C(=O)N[C@@H](CCSC)C(=O)N[C@@H](CCCNC(=N)N)C(=O)N[C@@H](CC(C)C)C(=O)N1CCC[C@H]1C(=O)N[C@@H](CCCCN)C(=O)N[C@@H](C)C(=O)O)[C@@H](C)O — Kd (PCNA; binding, ITC; pH 7.4): 6.67 µM
O=C(CCCCCCNC(=O)c1cnc(N(c2ccccc2)c2ccccc2)nc1)NO — IC50 (Polyamine deacetylase HDAC10 (HDAC10, Homo sapiens, UniProt Q969S8); enzyme activity, inhibitor, fluorescence): 0.466 µM
